Assay results published in ChEMBL document CHEMBL1629548, “In vitro activities of tigecycline against clinical isolates of Aeromonas, Vibrio, and Salmonella species in Taiwan” (2008).

What was measured:
Salmonella [1] = experiment: Antimicrobial activity against Salmonella serogroup O9 assessed as susceptible isolate by FDA method; assay type: functional
How it was run: (§1)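 Susceptibility categories assigned from tigecycline broth microdilution MICs (CLSI method, 0.03–128 μg/ml) using US FDA or EUCAST breakpoints, as named in each line.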

Salmonella [2] = experiment: Antimicrobial activity against Salmonella serogroup O8 assessed as intermediate isolate by EUCAST method; assay type: functional; how it was run: as §1
[3] = Antimicrobial activity against Salmonella serotype Choleraesuis assessed as resistant isolate by EUCAST method; assay type: functional, Salmonella enterica subsp. enterica serovar Choleraesuis
How it was run: (§2)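 Tigecycline MICs for clinical isolates (Taiwan) were determined by broth microdilution over 0.03 to 128 μg/ml. A control strain was included, and its MICs had to fall within the recommended range. Susceptible, intermediate and resistant categories were assigned from the MICs using US FDA and EUCAST breakpoints.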

Salmonella [4] = experiment: Antimicrobial activity against Salmonella serogroup O9 assessed as intermediate isolate by FDA method; assay type: functional; how it was run: as §1
Vibrio parahaemolyticus [5] = experiment: Antimicrobial activity against Vibrio parahaemolyticus assessed as intermediate isolate by EUCAST method; assay type: functional; how it was run: as §1
Aeromonas sobria [6] = experiment: Antimicrobial activity against Aeromonas sobria assessed as intermediate isolate by FDA method; assay type: functional; how it was run: as §2
[7] = Antimicrobial activity against Salmonella serotype Choleraesuis assessed as susceptible isolate by FDA method; assay type: functional, Salmonella enterica subsp. enterica serovar Choleraesuis; how it was run: as §2
Vibrio cholerae [8] = experiment: Antimicrobial activity against Vibrio cholerae non-O1 assessed as resistant isolate by EUCAST method; assay type: functional; how it was run: as §2
Vibrio vulnificus [9] = experiment: Antimicrobial activity against Vibrio vulnificus assessed as intermediate isolate by FDA method; assay type: functional; how it was run: as §1
Salmonella [10] = experiment: Antimicrobial activity against Salmonella serogroup O7 assessed as intermediate isolate by FDA method; assay type: functional; how it was run: as §1
Vibrio parahaemolyticus [11] = experiment: Antimicrobial activity against Vibrio parahaemolyticus assessed as susceptible isolate by EUCAST method; assay type: functional; how it was run: as §1
Vibrio parahaemolyticus [12] = experiment: Antimicrobial activity against Vibrio parahaemolyticus assessed as intermediate isolate by FDA method; assay type: functional; how it was run: as §2
Vibrio vulnificus [13] = experiment: Antimicrobial activity against Vibrio vulnificus assessed as susceptible isolate by EUCAST method; assay type: functional; how it was run: as §1
Salmonella [14] = experiment: Antimicrobial activity against Salmonella serogroup O7 assessed as susceptible isolate by EUCAST method; assay type: functional; how it was run: as §1
[15] = Antimicrobial activity against Salmonella serotype Choleraesuis assessed as resistant isolate by FDA method; assay type: functional, Salmonella enterica subsp. enterica serovar Choleraesuis; how it was run: as §2
Aeromonas hydrophila [16] = experiment: Antimicrobial activity against Aeromonas hydrophila assessed as susceptible isolate by EUCAST method; assay type: functional; how it was run: as §1
[17] = Antimicrobial activity against Salmonella serotype Choleraesuis assessed as intermediate isolate by FDA method; assay type: functional, Salmonella enterica subsp. enterica serovar Choleraesuis; how it was run: as §2
Salmonella [18] = experiment: Antimicrobial activity against Salmonella serogroup O9 assessed as intermediate isolate by EUCAST method; assay type: functional; how it was run: as §2
Salmonella typhimurium [19] = experiment: Antimicrobial activity against Salmonella serotype Typhimurium assessed as intermediate isolate by EUCAST method; assay type: functional, Salmonella enterica subsp. enterica serovar Typhimurium; how it was run: as §1
Vibrio cholerae [20] = experiment: Antimicrobial activity against Vibrio cholerae non-O1 assessed as intermediate isolate by FDA method; assay type: functional; how it was run: as §2
Vibrio cholerae [21] = experiment: Antimicrobial activity against Vibrio cholerae non-O1 assessed as susceptible isolate by FDA method; assay type: functional; how it was run: as §2
Aeromonas sobria [22] = experiment: Antimicrobial activity against Aeromonas sobria assessed as susceptible isolate by EUCAST method; assay type: functional; how it was run: as §1
Aeromonas sobria [23] = experiment: Antimicrobial activity against Aeromonas sobria assessed as susceptible isolate by FDA method; assay type: functional; how it was run: as §1
Salmonella [24] = experiment: Antimicrobial activity against Salmonella serogroup O8 assessed as susceptible isolate by FDA method; assay type: functional; how it was run: as §1
[25] = Antimicrobial activity against Salmonella serotype Choleraesuis assessed as intermediate isolate by EUCAST method; assay type: functional, Salmonella enterica subsp. enterica serovar Choleraesuis; how it was run: as §2
Vibrio cholerae [26] = experiment: Antimicrobial activity against Vibrio cholerae non-O1 assessed as susceptible isolate by EUCAST method; assay type: functional; how it was run: as §2
Vibrio parahaemolyticus [27] = experiment: Antimicrobial activity against Vibrio parahaemolyticus assessed as susceptible isolate by FDA method; assay type: functional; how it was run: as §1
Aeromonas caviae [28] = experiment: Antimicrobial activity against Aeromonas caviae assessed as intermediate isolate by EUCAST method; assay type: functional; how it was run: as §2
Aeromonas caviae [29] = experiment: Antimicrobial activity against Aeromonas caviae assessed as susceptible isolate by EUCAST method; assay type: functional; how it was run: as §1
Salmonella [30] = experiment: Antimicrobial activity against Salmonella serogroup O7 assessed as intermediate isolate by EUCAST method; assay type: functional; how it was run: as §1
Salmonella [31] = experiment: Antimicrobial activity against Salmonella serogroup O9 assessed as susceptible isolate by EUCAST method; assay type: functional; how it was run: as §1
Aeromonas caviae [32] = experiment: Antimicrobial activity against Aeromonas caviae assessed as susceptible isolate by FDA method; assay type: functional; how it was run: as §2
Salmonella [33] = experiment: Antimicrobial activity against Salmonella serogroup O8 assessed as susceptible isolate by EUCAST method; assay type: functional; how it was run: as §1
Salmonella typhimurium [34] = experiment: Antimicrobial activity against Salmonella serotype Typhimurium assessed as intermediate isolate by FDA method; assay type: functional, Salmonella enterica subsp. enterica serovar Typhimurium; how it was run: as §1
Salmonella [35] = experiment: Antimicrobial activity against Salmonella serogroup O8 assessed as intermediate isolate by FDA method; assay type: functional; how it was run: as §1
Vibrio vulnificus [36] = experiment: Antimicrobial activity against Vibrio vulnificus assessed as intermediate isolate by EUCAST method; assay type: functional; how it was run: as §2
Aeromonas caviae [37] = experiment: Antimicrobial activity against Aeromonas caviae assessed as intermediate isolate by FDA method; assay type: functional; how it was run: as §1
Aeromonas hydrophila [38] = experiment: Antimicrobial activity against Aeromonas hydrophila assessed as intermediate isolate by FDA method; assay type: functional; how it was run: as §2
Vibrio cholerae [39] = experiment: Antimicrobial activity against Vibrio cholerae non-O1 assessed as resistant isolate by FDA method; assay type: functional; how it was run: as §2
Salmonella typhimurium [40] = experiment: Antimicrobial activity against Salmonella serotype Typhimurium assessed as susceptible isolate by FDA method; assay type: functional, Salmonella enterica subsp. enterica serovar Typhimurium; how it was run: as §1
Aeromonas hydrophila [41] = experiment: Antimicrobial activity against Aeromonas hydrophila assessed as intermediate isolate by EUCAST method; assay type: functional; how it was run: as §1
Salmonella typhimurium [42] = experiment: Antimicrobial activity against Salmonella serotype Typhimurium assessed as susceptible isolate by EUCAST method; assay type: functional, Salmonella enterica subsp. enterica serovar Typhimurium; how it was run: as §1
Vibrio vulnificus [43] = experiment: Antimicrobial activity against Vibrio vulnificus assessed as susceptible isolate by FDA method; assay type: functional; how it was run: as §1
Aeromonas hydrophila [44] = experiment: Antimicrobial activity against Aeromonas hydrophila assessed as susceptible isolate by FDA method; assay type: functional; how it was run: as §1
Vibrio cholerae [45] = experiment: Antimicrobial activity against Vibrio cholerae non-O1 assessed as intermediate isolate by EUCAST method; assay type: functional; how it was run: as §2
Aeromonas sobria [46] = experiment: Antimicrobial activity against Aeromonas sobria assessed as intermediate isolate by EUCAST method; assay type: functional; how it was run: as §1
Salmonella [47] = experiment: Antimicrobial activity against Salmonella serogroup O7 assessed as susceptible isolate by FDA method; assay type: functional; how it was run: as §1
Aeromonas caviae [48] = experiment: Antimicrobial activity against Aeromonas caviae assessed as resistant isolate by FDA method; assay type: functional; how it was run: as §2

## CN(C)c1cc(NC(=O)CNC(C)(C)C)c(O)c2c1C[C@H]1C[C@H]3[C@H](N(C)C)C(O)=C(C(N)=O)C(=O)[C@@]3(O)C(O)=C1C2=O [TIGECYCLINE]
Salmonella [1]
  Activity: 100%
Salmonella [2]
  Activity: 0%
[3]
  Activity: 0%
Salmonella [4]
  Activity: 0%
Vibrio parahaemolyticus [5]
  Activity: 0%
Aeromonas sobria [6]
  Activity: 0%
[7]
  Activity: 100%
Vibrio cholerae [8]
  Activity: 0%
Vibrio vulnificus [9]
  Activity: 0%
Salmonella [10]
  Activity: 0%
Vibrio parahaemolyticus [11]
  Activity: 100%
Vibrio parahaemolyticus [12]
  Activity: 0%
Vibrio vulnificus [13]
  Activity: 100%
Salmonella [14]
  Activity: 100%
[15]
  Activity: 0%
Aeromonas hydrophila [16]
  Activity: 98.8%
[17]
  Activity: 0%
Salmonella [18]
  Activity: 0%
Salmonella typhimurium [19]
  Activity: 1.6%
Vibrio cholerae [20]
  Activity: 0%
Vibrio cholerae [21]
  Activity: 100%
Aeromonas sobria [22]
  Activity: 100%
Aeromonas sobria [23]
  Activity: 100%
Salmonella [24]
  Activity: 100%
[25]
  Activity: 1.6%
Vibrio cholerae [26]
  Activity: 100%
Vibrio parahaemolyticus [27]
  Activity: 100%
Aeromonas caviae [28]
  Activity: 1.6%
Aeromonas caviae [29]
  Activity: 96.8%
Salmonella [30]
  Activity: 0%
Salmonella [31]
  Activity: 100%
Aeromonas caviae [32]
  Activity: 98.4%
Salmonella [33]
  Activity: 100%
Salmonella typhimurium [34]
  Activity: 0%
Salmonella [35]
  Activity: 0%
Vibrio vulnificus [36]
  Activity: 0%
Aeromonas caviae [37]
  Activity: 1.6%
Aeromonas hydrophila [38]
  Activity: 0%
Vibrio cholerae [39]
  Activity: 0%
Salmonella typhimurium [40]
  Activity: 100%
Aeromonas hydrophila [41]
  Activity: 1.2%
Salmonella typhimurium [42]
  Activity: 98.4%
Vibrio vulnificus [43]
  Activity: 100%
Aeromonas hydrophila [44]
  Activity: 100%
Vibrio cholerae [45]
  Activity: 0%
Aeromonas sobria [46]
  Activity: 0%
Salmonella [47]
  Activity: 100%
Aeromonas caviae [48]
  Activity: 0%
